Experiments:
[1] = test system: Femur; assay: Biodistribution in femur of Fisher 344 rat bearing 9L tumor after 60 mins; format: ADME, organism-based; conditions: in vivo, 1 h
Outline: (§1)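 9L tumor cells (5 × 10^6) inoculated into Fisher 344 rats, used 14-18 days later. Rats anesthetized with ethyl ether, given ~3.7 MBq [18F] tracer in 100 µL PBS via tail vein, sacrificed with ether at set times (10-120 min). Tissues dissected, weighed and gamma-counted. Values are %ID/g, mean ± SD, n = 4. Ratios taken from tissue uptake.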

[2] = Partition coefficient, log P of the compound; format: physicochemical; conditions: octanol/water
Outline: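 Shake-flask partition between 2.0 mL 1-octanol and 2.0 mL water. 10 µL of HPLC-purified radiotracer added, mixed 2 min at room temperature. Radioactivity counted in 300 µL of each phase to give log P.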

[3] = Ratio of biodistribution in tumor to brain in Fisher 344 rat bearing 9L tumor after 60 mins; format: ADME, organism-based; conditions: in vivo, 1 h; outline: as §1
[4] = test system: Lung; assay: Biodistribution in lung of Fisher 344 rat bearing 9L tumor after 30 mins; format: ADME, organism-based; conditions: in vivo, 0.5 h; outline: as §1
[5] = test system: Blood; assay: Biodistribution in blood of Fisher 344 rat bearing 9L tumor after 60 mins; format: ADME, organism-based; conditions: in vivo, 1 h; outline: as §1

## NC(Cc1ccc(O)c(CCC[18F])c1)C(=O)O (stereo not given)
[1]
  Drug uptake: 1.45 % ID/g
[2]
  logP: -1.07
[3]
  Ratio: 4.05
[4]
  Drug uptake: 0.78 % ID/g
[5]
  Drug uptake: 0.64 % ID/g

## COc1ccc(CC(N)C(=O)O)cc1CC[18F] (stereo not given)
[1]
  Drug uptake: 0.22 % ID/g
[2]
  logP: -0.75
[3]
  Ratio: 1.9
[4]
  Drug uptake: 0.37 % ID/g
[5]
  Drug uptake: 0.25 % ID/g

## NC(Cc1ccc(O)c(CC[18F])c1)C(=O)O (stereo not given)
[1]
  Drug uptake: 0.76 % ID/g
[2]
  logP: -1.37
[3]
  Ratio: 2.92
[4]
  Drug uptake: 0.12 % ID/g
[5]
  Drug uptake: 0.06 % ID/g

## COc1ccc(CC(N)C(=O)O)cc1CCC[18F] (stereo not given)
[1]
  Drug uptake: 0.18 % ID/g
[2]
  logP: -0.29
[3]
  Ratio: 2.6
[4]
  Drug uptake: 0.34 % ID/g
[5]
  Drug uptake: 0.24 % ID/g

Reference: ChEMBL document CHEMBL1138379, “Syntheses of F-18 labeled fluoroalkyltyrosine derivatives and their biological evaluation in rat bearing 9L tumor” (Bioorg Med Chem Lett, 2007)
